{"source": "ChEMBL document CHEMBL4024779", "about": "“Novel Terminal Bipheny-Based Diapophytoene Desaturases (CrtN) Inhibitors as Anti-MRSA/VISR/LRSA Agents with Reduced hERG Activity” (J Med Chem, 2018)", "key": {"Cytochrome P450 2C8": {"target": "Cytochrome P450 2C8 (Homo sapiens, UniProt P10632)", "sequence (P10632 whole entry)": "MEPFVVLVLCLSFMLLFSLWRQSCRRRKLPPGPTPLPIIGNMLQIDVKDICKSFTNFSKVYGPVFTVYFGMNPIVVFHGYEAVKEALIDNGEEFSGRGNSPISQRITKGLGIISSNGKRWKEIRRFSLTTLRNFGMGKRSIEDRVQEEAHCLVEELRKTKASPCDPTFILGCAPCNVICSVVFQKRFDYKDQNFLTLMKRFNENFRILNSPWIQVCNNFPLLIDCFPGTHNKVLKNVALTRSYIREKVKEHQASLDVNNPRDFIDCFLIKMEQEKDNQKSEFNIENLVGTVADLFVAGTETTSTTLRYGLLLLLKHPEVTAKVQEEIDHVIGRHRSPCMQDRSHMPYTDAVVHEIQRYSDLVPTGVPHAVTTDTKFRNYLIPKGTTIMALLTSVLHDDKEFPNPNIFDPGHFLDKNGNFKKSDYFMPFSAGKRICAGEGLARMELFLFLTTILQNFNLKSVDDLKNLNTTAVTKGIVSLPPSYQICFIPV", "experiment": "Inhibition of CYP2C8 in human liver microsomes using paclitaxel as substrate upto 10 uM after 20 mins in presence of NADPH by LC-MS/MS analysis", "format": "ADME"}, "Cytochrome P450 2C19": {"target": "Cytochrome P450 2C19 (Homo sapiens, UniProt P33261)", "sequence (P33261 whole entry)": "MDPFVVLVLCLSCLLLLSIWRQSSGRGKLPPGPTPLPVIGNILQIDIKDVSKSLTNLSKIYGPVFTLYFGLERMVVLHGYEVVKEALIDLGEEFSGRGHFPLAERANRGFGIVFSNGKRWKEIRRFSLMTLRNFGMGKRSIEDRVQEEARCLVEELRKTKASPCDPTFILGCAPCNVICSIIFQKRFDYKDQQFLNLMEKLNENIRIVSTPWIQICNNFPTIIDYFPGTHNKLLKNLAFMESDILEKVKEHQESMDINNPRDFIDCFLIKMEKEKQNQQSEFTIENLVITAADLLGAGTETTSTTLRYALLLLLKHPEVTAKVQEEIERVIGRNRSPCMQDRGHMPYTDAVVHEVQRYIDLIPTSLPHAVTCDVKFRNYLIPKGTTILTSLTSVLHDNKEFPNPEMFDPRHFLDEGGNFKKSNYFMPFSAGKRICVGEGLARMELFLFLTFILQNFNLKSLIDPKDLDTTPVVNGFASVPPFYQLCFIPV", "experiment": "Inhibition of CYP2C19 in human liver microsomes using mephenytoin as substrate upto 10 uM after 45 mins in presence of NADPH by LC-MS/MS analysis", "format": "ADME"}, "Cytochrome P450 3A4": {"target": "Cytochrome P450 3A4 (Homo sapiens, UniProt P08684)", "sequence (P08684 whole entry)": "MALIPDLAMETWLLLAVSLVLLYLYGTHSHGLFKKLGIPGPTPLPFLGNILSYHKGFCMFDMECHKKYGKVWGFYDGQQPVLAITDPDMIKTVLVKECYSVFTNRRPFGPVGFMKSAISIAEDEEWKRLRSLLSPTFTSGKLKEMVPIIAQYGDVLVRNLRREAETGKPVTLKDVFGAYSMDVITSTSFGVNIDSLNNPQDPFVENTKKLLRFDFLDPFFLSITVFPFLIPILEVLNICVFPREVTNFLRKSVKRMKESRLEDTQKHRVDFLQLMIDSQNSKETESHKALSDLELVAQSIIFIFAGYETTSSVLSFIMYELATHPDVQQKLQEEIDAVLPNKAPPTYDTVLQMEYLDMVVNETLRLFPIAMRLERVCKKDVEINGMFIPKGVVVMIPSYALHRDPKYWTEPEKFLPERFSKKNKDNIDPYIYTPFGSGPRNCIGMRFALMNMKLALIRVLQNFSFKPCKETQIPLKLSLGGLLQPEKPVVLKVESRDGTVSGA", "experiment": "Inhibition of CYP3A4 in human liver microsomes using testosterone as substrate upto 10 uM after 5 mins in presence of NADPH by LC-MS/MS analysis", "format": "ADME"}, "[1]": {"experiment": "AUC (0 to 24 hrs) in Sprague-Dawley rat at 10 mg/kg, ip administered as single dose by LC-MS/MS analysis", "format": "ADME, organism-based", "parameters": "dose 10 mg/kg, time < 24 hr, route intraperitoneal", "conditions": "in vivo"}, "[2]": {"experiment": "AUC (0 to infinity) in Sprague-Dawley rat at 5 mg/kg, iv administered as single dose by LC-MS/MS analysis", "format": "ADME, organism-based", "parameters": "dose 5 mg/kg, time infinity, route intravenous", "conditions": "in vivo"}, "[3]": {"experiment": "AUC (0 to infinity) in Sprague-Dawley rat at 10 mg/kg, ip administered as single dose by LC-MS/MS analysis", "format": "ADME, organism-based", "parameters": "dose 10 mg/kg, time infinity, route intraperitoneal", "conditions": "in vivo"}, "[4]": {"experiment": "Cmax in Sprague-Dawley rat at 10 mg/kg, po administered as single dose by LC-MS/MS analysis", "format": "ADME, organism-based", "parameters": "dose 10 mg/kg, route oral", "conditions": "in vivo"}, "[5]": {"experiment": "Half life in Sprague-Dawley rat at 5 mg/kg, iv administered as single dose by LC-MS/MS analysis", "format": "ADME, organism-based", "conditions": "in vivo"}, "[6]": {"experiment": "Half life in Sprague-Dawley rat at 10 mg/kg, po administered as single dose by LC-MS/MS analysis", "format": "ADME, organism-based", "conditions": "in vivo"}, "[7]": {"experiment": "AUC (0 to infinity) in mouse at 2 mg/kg, iv administered as single dose by LC-MS/MS analysis", "format": "ADME, organism-based", "parameters": "dose 2 mg/kg, time infinity, route intravenous", "conditions": "in vivo"}, "[8]": {"experiment": "AUC (0 to infinity) in mouse at 10 mg/kg, po administered as single dose by LC-MS/MS analysis", "format": "ADME, organism-based", "parameters": "dose 10 mg/kg, time infinity, route oral", "conditions": "in vivo"}, "[9]": {"experiment": "Cmax in mouse at 10 mg/kg, po administered as single dose by LC-MS/MS analysis", "format": "ADME, organism-based", "parameters": "dose 10 mg/kg, route oral", "conditions": "in vivo"}, "[10]": {"experiment": "Tmax in mouse at 2 mg/kg, iv administered as single dose by LC-MS/MS analysis", "format": "ADME, organism-based", "conditions": "in vivo"}, "[11]": {"experiment": "Inhibition of CrtN in methicillin-resistant Staphylococcus aureus NRS100 assessed as reduction in staphyloxanthin levels after 48 hrs by spectrophotometric method-based pigment inhibition assay"}, "Staphylococcus aureus [12]": {"test_system": "Staphylococcus aureus", "experiment": "In vivo anti-virulence activity against Staphylococcus aureus Newman infected in BALB/c mouse model assessed as reduction in bacterial load in kidney at 0.2 mg bid for 3.5 days administered orally 6 hrs post infection by serial dilution method relative to control", "format": "functional", "parameters": "scale not given: the % may be the effect or the level left", "summary_of_the_method": "(§1)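 Mice got 3.1 × 10^7 CFU S. aureus Newman by retro-orbital injection. Oral compound was given b.i.d. for 3.5 d, starting 6 h after infection. […] Log10 CFU was counted per kidney and per heart.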"}, "Staphylococcus aureus [13]": {"test_system": "Staphylococcus aureus", "experiment": "In vivo anti-virulence activity against Staphylococcus aureus Newman infected in BALB/c mouse model assessed as reduction in bacterial load in kidney at 0.1 mg bid for 3.5 days administered orally 6 hrs post infection by serial dilution method relative to control", "format": "functional", "parameters": "scale not given: the % may be the effect or the level left", "summary_of_the_method": "as §1"}, "Staphylococcus aureus [14]": {"test_system": "Staphylococcus aureus", "experiment": "In vivo anti-virulence activity against Staphylococcus aureus Newman infected in BALB/c mouse model assessed as reduction in bacterial load in heart at 0.4 mg bid for 3.5 days administered orally 6 hrs post infection by serial dilution method relative to control", "format": "functional, organism-based", "summary_of_the_method": "as §1"}, "Staphylococcus aureus [15]": {"test_system": "Staphylococcus aureus", "experiment": "In vivo anti-virulence activity against Staphylococcus aureus Newman infected in BALB/c mouse model assessed as reduction in bacterial load in heart at 0.4 mg bid for 3.5 days administered orally 6 hrs post infection by serial dilution method relative to vancomycin", "format": "functional", "parameters": "scale not given: the % may be the effect or the level left", "summary_of_the_method": "as §1"}, "Staphylococcus aureus [16]": {"test_system": "Staphylococcus aureus", "experiment": "In vivo anti-virulence activity against Staphylococcus aureus Newman infected in BALB/c mouse model assessed as reduction in bacterial load in heart at 0.2 mg bid for 3.5 days administered orally 6 hrs post infection by serial dilution method relative to vancomycin", "format": "functional", "parameters": "scale not given: the % may be the effect or the level left", "summary_of_the_method": "as §1"}, "Staphylococcus aureus [17]": {"test_system": "Staphylococcus aureus", "experiment": "In vivo anti-virulence activity against Staphylococcus aureus Newman infected in BALB/c mouse model assessed as reduction in bacterial load in heart at 0.1 mg bid for 3.5 days administered orally 6 hrs post infection by serial dilution method relative to vancomycin", "format": "functional", "parameters": "scale not given: the % may be the effect or the level left", "summary_of_the_method": "as §1"}, "Rattus norvegicus [18]": {"test_system": "Rattus norvegicus", "experiment": "Toxicity in Sprague-Dawley rat at 60 to 1000 mg/kg, po administered as single dose assessed as changes in water consumption measured during 2 weeks post administration", "format": "organism-based", "conditions": "in vivo, 336 h", "summary_of_the_method": "(§2)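 Rats, 30 in total, randomised into three groups. Each received a single oral dose of 60, 250 or 1000 mg/kg on day 1. Poisoning symptoms, mortality, behaviour, water and food consumption and body weight monitored immediately and over 2 weeks.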"}, "Rattus norvegicus [19]": {"test_system": "Rattus norvegicus", "experiment": "Toxicity in Sprague-Dawley rat at 60 to 1000 mg/kg, po administered as single dose assessed as changes in food consumption measured during 2 weeks post administration", "format": "organism-based", "conditions": "in vivo, 336 h", "summary_of_the_method": "as §2"}, "Pseudomonas aeruginosa": {"test_system": "Pseudomonas aeruginosa", "experiment": "Antibacterial activity against Pseudomonas aeruginosa after 24 hrs by broth dilution method", "format": "functional"}, "Staphylococcus aureus [20]": {"test_system": "Staphylococcus aureus", "experiment": "In vivo anti-virulence activity against Staphylococcus aureus Newman in mouse lethal infection model assessed as host survival rate at 0.1 mg bid for 3.5 days administered intraperitoneally 6 hrs post infection and measured on day 4", "format": "functional", "summary_of_the_method": "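In a lethal sepsis model, mice (n=15) were challenged with 2 × 10^8 CFU S. aureus Newman. Animal survival was recorded daily through day 8.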"}, "Staphylococcus aureus [21]": {"test_system": "Staphylococcus aureus", "experiment": "In vivo anti-virulence activity against methicillin-resistant Staphylococcus aureus LRSA202 infected in BALB/c mouse model assessed as reduction in bacterial load in kidney at 0.1 mg bid for 3.5 days administered intraperitoneally 6 hrs post infection by serial dilution method relative to control", "format": "functional, organism-based", "summary_of_the_method": "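Mice were infected by retro-orbital injection with LRSA56 (5.0 × 10^7 CFU) or LRSA202 (7.0 × 10^7 CFU). Compound was given intraperitoneally 6 h after infection. […] Log10 CFU was counted in kidneys and hearts, with groups compared by two-tailed Mann-Whitney test.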"}, "[22]": {"target": "T1, 4,4'-diapophytoene desaturase (4,4'-diaponeurosporene-forming) (Staphylococcus aureus (strain USA300)) (UniProt Q2FDU6)", "T1 sequence (whole entry)": "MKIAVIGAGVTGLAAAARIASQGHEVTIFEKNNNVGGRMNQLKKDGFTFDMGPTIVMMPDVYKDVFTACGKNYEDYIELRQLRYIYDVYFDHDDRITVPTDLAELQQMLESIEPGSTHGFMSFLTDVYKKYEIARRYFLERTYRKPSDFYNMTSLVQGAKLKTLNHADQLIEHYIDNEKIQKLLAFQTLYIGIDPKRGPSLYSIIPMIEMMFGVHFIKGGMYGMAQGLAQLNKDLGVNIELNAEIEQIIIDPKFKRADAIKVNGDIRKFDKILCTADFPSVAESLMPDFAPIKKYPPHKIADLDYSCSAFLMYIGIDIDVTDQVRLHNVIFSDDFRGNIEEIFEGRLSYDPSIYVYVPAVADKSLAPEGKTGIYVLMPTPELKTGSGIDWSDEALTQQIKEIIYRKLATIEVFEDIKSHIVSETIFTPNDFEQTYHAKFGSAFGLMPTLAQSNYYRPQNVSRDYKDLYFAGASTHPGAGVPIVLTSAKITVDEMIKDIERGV", "conditions": "Staphylococcus aureus LAC, 1 uM"}}, "note": "Calls of active or inactive are those of the source. The rule behind the calls is not given here.", "data": [{"smiles": "CN(C/C=C/c1ccc(-c2ccccc2)cc1)Cc1coc2ccccc12.Cl", "values": [{"measurement": "IC50", "setting": "Cytochrome P450 2C8", "result": "> 10", "unit": "µM"}, {"measurement": "IC50", "setting": "Cytochrome P450 2C19", "result": "> 10", "unit": "µM"}, {"measurement": "IC50", "setting": "Cytochrome P450 3A4", "result": "> 10", "unit": "µM"}, {"measurement": "AUC(0-t) at 24 h", "setting": "[1]", "result": 975, "unit": "µg·h/mL"}, {"measurement": "AUC(0-inf)", "setting": "[2]", "result": 2.86, "unit": "µg·h/mL"}, {"measurement": "AUC(0-inf)", "setting": "[3]", "result": 1090, "unit": "µg·h/mL"}, {"measurement": "Cmax", "setting": "[4]", "result": 213, "unit": "ng/mL"}, {"measurement": "half-life", "setting": "[5]", "result": 2.46, "unit": "h"}, {"measurement": "half-life", "setting": "[6]", "result": 1.29, "unit": "h"}, {"measurement": "AUC(0-inf)", "setting": "[7]", "result": 1.09, "unit": "µg·h/mL"}, {"measurement": "AUC(0-inf)", "setting": "[8]", "result": 4.56, "unit": "µg·h/mL"}, {"measurement": "Cmax", "setting": "[9]", "result": 801, "unit": "ng/mL"}, {"measurement": "Tmax", "setting": "[10]", "result": 4.8, "unit": "min"}, {"measurement": "IC50", "setting": "[11]", "result": 0.0012, "unit": "µM"}, {"measurement": "Activity", "setting": "Staphylococcus aureus [12]", "result": 90, "unit": "%"}, {"measurement": "Activity", "setting": "Staphylococcus aureus [13]", "result": 90, "unit": "%"}, {"measurement": "Activity", "setting": "Staphylococcus aureus [14]", "result": "inactive"}, {"measurement": "Activity", "setting": "Staphylococcus aureus [15]", "result": ">55.3", "unit": "%"}, {"measurement": "Activity", "setting": "Staphylococcus aureus [16]", "result": ">55.3", "unit": "%"}, {"measurement": "Activity", "setting": "Staphylococcus aureus [17]", "result": ">55.3", "unit": "%"}, {"measurement": "Activity", "setting": "Rattus norvegicus [18]", "result": "Non-Toxic"}, {"measurement": "Activity", "setting": "Rattus norvegicus [19]", "result": "Non-Toxic"}, {"measurement": "MIC", "setting": "Pseudomonas aeruginosa", "result": "> 500", "unit": "µg/mL"}, {"measurement": "Survival", "setting": "Staphylococcus aureus [20]", "result": 80, "unit": "%"}, {"measurement": "Activity", "setting": "Staphylococcus aureus [21]", "result": "Active"}, {"measurement": "Survival", "setting": "[22]", "result": 0.7, "unit": "%"}]}]}
